Measured values published in ChEMBL document CHEMBL5036367, “The BASHY Platform Enables the Assembly of a Fluorescent Bortezomib-GV1001 Conjugate” (ACS Med Chem Lett, 2022).

What was measured:
HT-29 = test: Cytotoxicity against human HT-29 cells assessed as reduction in cell viability incubated for 24 hrs by MTT assay; type: functional, cell-based; conditions: HT-29, 24 h
HeLa [1] = test: Cytotoxicity against oleic acid-induced human HeLa cells assessed as reduction in cell viability incubated for 24 hrs by MTT assay; type: functional, cell-based
HeLa [2] = test: Cytotoxicity against human HeLa cells assessed as reduction in cell viability incubated for 24 hrs by MTT assay; type: functional, cell-based
[3] = Stability of compound in ammonium acetate assessed as half life at pH 7; type: physicochemical
[4] = Drug uptake in lysosomes of human HT-29 cells assessed as accumulation in lipid droplets by LysoTracker Red and Nile red staining based confocal microscopic analysis; type: ADME, cell-based
Outline: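 HT-29 cells were imaged by confocal fluorescence microscopy using the compound's own fluorescence. Co-staining was with LysoTracker Deep Red for lysosomes and Nile Red for lipid droplets. Colocalization was expressed as the Pearson's correlation coefficient.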

Row | half-life [3] [h] | Drug uptake [4] | Compound | IC50 (HT-29) [µM] | IC50 (HeLa [1]) [µM] | IC50 (HeLa [2]) [µM]
1 | 13 | Active | CCC1=[N+]2N=C(c3ccccc3)C(=O)O[B-]2([C@H](CC(C)C)NC(=O)[C@@H](Cc2ccccc2)NC(=O)c2cnccn2)Oc2cc(OC)ccc21 (stereo partly specified) | 0.0195 | > 0.2 | 0.134
2 | – | – | CC(C)C[C@H](NC(=O)[C@H](Cc1ccccc1)NC(=O)c1cnccn1)B(O)O [BORTEZOMIB] | 0.0032 | > 0.2 | 0.02
3 | – | Active | CCC1=[N+]2N=C(c3ccccc3)C(=O)O[B-]2(c2ccccc2)Oc2cc(OC)ccc21 (stereo unspecified) | – | – | –
4 | – | Not Active | CC[C@H](C)[C@H](NC(=O)[C@H](Cc1ccccc1)NC(=O)[C@H](CCCNC(=N)N)NC(=O)[C@H](CC(C)C)NC(=O)[C@H](CCCNC(=N)N)NC(=O)[C@H](CO)NC(=O)[C@@H](NC(=O)[C@H](CC(C)C)NC(=O)[C@H](CC(C)C)NC(=O)[C@H](C)NC(=O)[C@@H]1CCCN1C(=O)[C@H](CCCNC(=N)N)NC(=O)[C@H](C)NC(=O)[C@@H](N)CCC(=O)O)[C@@H](C)O)C(=O)N1CCC[C@H]1C(=O)N[C@@H](CCCCN)C(=O)N[C@H](CSC1CC(=O)N(CCC(=O)NCCOCCOCCOCCOCCC(=O)NCCC(=O)N2Cc3ccccc3-c3c(nnn3CCOCCOCCOCCOc3ccc4c(c3)O[B-]3([C@@H](CC(C)C)NC(=O)[C@@H](Cc5ccccc5)NC(=O)c5cnccn5)OC(=O)C(c5ccccc5)=N[N+]3=C4c3ccccc3)-c3ccccc32)C1=O)C(=O)O (stereo partly specified) | 0.1 | – | –
5 | – | – | CCc1c2c(nc3ccc(O)cc13)-c1cc3c(c(=O)n1C2)COC(=O)[C@]3(O)CC [7-ETHYL-10-HYDROXYCAMPTOTHECIN] | – | > 1 | 0.349
6 | – | – | COc1ccc2c(c1)O[B-]1([C@H](CC(C)C)NC(=O)[C@@H](Cc3ccccc3)NC(=O)c3cnccn3)OC(=O)C(c3ccccc3)=N[N+]1=C2c1ccccc1 (stereo partly specified) | 0.45 | – | –
7 | – | – | COc1cccc2c1C(=O)c1c(O)c3c(c(O)c1C2=O)C[C@@](O)(C(=O)CO)C[C@@H]3O[C@H]1C[C@H](N)[C@H](O)[C@H](C)O1 [DOXORUBICIN] | – | > 1 | 0.09
